Experimental data from different studies.
Lines come from different studies, so protocols differ.
Cell line: HepG2
Effect on: cell growth or viability

| SMILES | assay | setting | quantity | value |
| --- | --- | --- | --- | --- |
| COc1ccc(-c2nc3ncccn3c2NC(C)(C)CC(C)(C)C)cc1O | MTT | 25 µM, 48 h | viability | 77.7% |
| CCCCCCn1c(-c2cccc(Cl)c2)n[nH]c1=S | resazurin | 1 µM, 24 h | viability | 87% |
| CNc1cccc2cc(C(=O)NCCc3cccc(C(=O)O)c3)c(=O)[nH]c12 | CCK-8 | 50 µM, 48 h | cell death | 15% |
| Cc1[nH]c2ccc(F)cc2c(=O)c1-c1ccc(Oc2ccc(OC(F)(F)F)cc2)nc1 | resazurin |  | IC50 | > 10 µM |
| COC1=CC(c2ccc[nH]2)=NC1=Cc1ccc(CCCCCCCCCCCCO)[nH]1 |  |  | IC50 | 6.18 µM |
| COc1ccc2c(c1)c1c(n2CO)CN2CCc3cc(OC)c(OCC(F)(F)F)cc3C2C1 (stereo not drawn) |  | 5 µM, 24 h | viability | 102% |
| COc1cc2[nH]c(C)c(-c3ccc(Oc4ccc(F)cc4)cc3)c(=O)c2cc1Cl | resazurin |  | IC50 | > 10 µM |
| COc1ccc2c(c1)c1c(n2CO)CN2CCc3cc(OCc4ccccc4)c(OC)cc3C2C1 (stereo not drawn) |  | 10 µM, 24 h | viability | 111% |
| COc1ccc(CCN2CCC(Nc3nc4ccccc4n3Cc3ccc(F)cc3)CC2)cc1 | resazurin | 50 µM, 24 h | viability | 20% |
| CNc1cccc2cc(C(=O)Nc3ccc(C(=O)O)cc3)c(=O)[nH]c12 | CCK-8 | 10 µM, 48 h | cell death | 1.5% |
| COc1cc2c(cc1OCc1ccccc1F)C1Cc3c(n(CO)c4ccccc34)CN1CC2 (stereo not drawn) |  | 5 µM, 24 h | viability | 119% |
| COC(=O)[C@]1(O)C[C@@H](O)[C@@H](O)[C@H](OC(=O)/C=C/c2ccc(O)c(O)c2)C1 | WST-1 |  | IC50 | 30.9 µM |
| COC1=CC(c2ccc[nH]2)=NC1=Cc1ccc(CCCCCCCCCCO)[nH]1 |  |  | IC50 | 11.4 µM |
| COc1ccc2c(c1)c1c(n2CO)CN2CCc3cc(OC)c(OCc4ccc(F)cc4)cc3C2C1 (stereo not drawn) |  | 20 µM, 24 h | viability | 104% |
| OC(c1cc(C(F)(F)F)nc2c(C(F)(F)F)cccc12)C1CCCCN1 (stereo not drawn) |  |  | IC50 | 11 µM |
| C/C=C(/C)C(=O)O[C@@H]1[C@H](OC(C)=O)c2c(ccc3ccc(=O)oc23)OC1(C)C | WST-1 |  | IC50 | 50.9 µM |
| COc1cc2[nH]c(C)c(-c3ccc(Oc4ccc(C(F)(F)F)cn4)cc3)c(=O)c2cc1Cl | resazurin |  | IC50 | > 10 µM |
| COc1cccc2c1C(=O)c1c(O)c3c(c(O)c1C2=O)C[C@@](O)(C(=O)CO)C[C@@H]3O[C@H]1C[C@H](N)[C@H](O)[C@H](C)O1 | MTT | 25 µM, 48 h | viability | 31.4% |
